We go through 36 sequences from the array DNA melting data of Ke et al. (doi:10.1101/2024.01.08.574731).

Data set [1] can be described thus: folding enthalpy; higher = less favourable; fluorescence melt of hairpins on a sequencing array, two-state fit. The conditions noted are these: sodium 0.088 M. Put shortly: (§1)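 Library hairpins on a sequenced MiSeq flow cell carried annealed Cy3 and quencher oligos, and their Cy3 fluorescence was imaged in 50 mM Na-HEPES pH 8.0 with 25 mM NaCl, in 2.5 °C steps up to 60 °C. Signals were normalised to Cy3 before quenching and to control constructs. Melting temperature and folding enthalpy were obtained from bootstrapped two-state fits, combined by inverse-variance weighting across four replicates, and the fitted temperatures were then raised by 9.35 °C to match UV melts.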

Data set [2] is described as follows: melting temperature; fluorescence melt of hairpins on a sequencing array, two-state fit, raised by 9.35 °C to match UV melts. The conditions noted are these: sodium 0.088 M. In a few lines: as §1

As for GCTATCGAAAGATGAAGC ((((((....)))..))), in data set [1], the folding enthalpy is -16.2 kcal/mol. In data set [2], the Tm stood at 32.8 °C.

GCTATGCGAAAGCAAGC (((.(((....)))))): the folding enthalpy in data set [1] was -17.5 kcal/mol. The Tm in data set [2] is 51.7 °C.

GCTATGCGAAAGCACTGC ((..(((....)))..)): the folding enthalpy in data set [1] is -15.3 kcal/mol. In addition, the Tm in data set [2] turned out to be 36.3 °C.

As to GCTATGCGAAAGCAGCGC ((..(((....)))..)), in data set [1], the folding enthalpy was -18.9 kcal/mol. Further, the Tm in data set [2] turned out to be 54.2 °C.

Turning to GCTATGCGAAAGCATGGC ((.((((....)))).)), the folding enthalpy in data set [1] was -32 kcal/mol. The Tm in data set [2] came to 65 °C.

Turning to GCTATGCGAAAGCCTAGC ((((.((....)).)))), the folding enthalpy in data set [1] was -28.8 kcal/mol. For the same sequence, the Tm in data set [2] was found to be 52.4 °C.

For the sequence GCTATGCGAAAGCGTCGC ((.(.((....)).).)), the folding enthalpy in data set [1] was -18.1 kcal/mol. Also, the Tm in data set [2] came out at 43.2 °C.

Take GCTATGCGAAAGCGTGGC ((.(.((....)).).)): the folding enthalpy in data set [1] is -26.1 kcal/mol. In addition, in data set [2], the Tm is 53.5 °C.

As for GCTATGCGAAAGCGTTGC ((.(.((....)).).)), in data set [1], the folding enthalpy was -22.9 kcal/mol. The Tm in data set [2] came to 48.9 °C.

Turning to GCTATGCGAAAGCTTCGC ((.(.((....)).).)), the folding enthalpy in data set [1] was -14.2 kcal/mol. Besides, in data set [2], the Tm is 41.5 °C.

With GCTATGGGAAACCACAGC (((.(((....))).))), in data set [1], the folding enthalpy is -23.7 kcal/mol. Besides, the Tm in data set [2] turned out to be 38.6 °C.

In the case of GCTATTACGAAAGTAAGC (((..(((....)))))), in data set [1], the folding enthalpy was -13.6 kcal/mol. In data set [2], the Tm amounted to 30 °C.

With GCTATTCGAAAGAAAGC (((.(((....)))))), the folding enthalpy in data set [1] was -20.1 kcal/mol. Besides, the Tm in data set [2] is 32.1 °C.

On to GCTATTCGAAAGAACAGC (((.(((....))).))), for which, in data set [1], the folding enthalpy is -29.6 kcal/mol. Besides, the Tm in data set [2] stood at 40.4 °C.

For GCTATTGGAAACGATAGC (((((.(....).))))), the folding enthalpy in data set [1] is -32.4 kcal/mol. Also, in data set [2], the Tm was determined as 44.8 °C.

With GCTCAACGAAAGTTTAGC (((.(((....))).))), the folding enthalpy in data set [1] was -28.2 kcal/mol. Besides, in data set [2], the Tm is 44.5 °C.

For the sequence GCTCAAGGAAACCTGAGC (((((.(....).))))), in data set [1], the folding enthalpy is -35.4 kcal/mol. For the same sequence, the Tm in data set [2] was 46.9 °C.

Turning to GCTCACACGAAAGTGAGC (((..(((....)))))), the folding enthalpy in data set [1] is -32 kcal/mol. Also, the Tm in data set [2] came to 60.5 °C.

Turning to GCTCACGAAAGTGAAAGC ((((((....)))..))), the folding enthalpy in data set [1] is -21 kcal/mol. In addition, the Tm in data set [2] was 48.9 °C.

Take GCTCACGAAAGTGAAGC ((((((....))).))): the folding enthalpy in data set [1] is -29 kcal/mol. In data set [2], the Tm was found to be 56 °C.

For the sequence GCTCACGAAAGTGGGAGC ((((((....)))..))), the folding enthalpy in data set [1] was -20.1 kcal/mol. For the same sequence, the Tm in data set [2] was determined as 49.9 °C.

GCTCACGAAAGTGTAAGC ((((((....)))..))): in data set [1], the folding enthalpy is -19 kcal/mol. Further, the Tm in data set [2] was determined as 45.4 °C.

On to GCTCACGAAAGTGTAGC ((((((....))).))), for which the folding enthalpy in data set [1] is -24.6 kcal/mol. Besides, the Tm in data set [2] was 51.5 °C.

Consider GCTCACGGAAACGCAAGC (((..((....))..))), for which the folding enthalpy in data set [1] was -8.31 kcal/mol. In addition, in data set [2], the Tm was found to be 26.8 °C.

GCTCAGAAATGAGC (((((....))))): in data set [1], the folding enthalpy is -26.8 kcal/mol. Also, the Tm in data set [2] worked out at 55.4 °C.

Consider GCTCAGACGAAAGTCAGC (((..(((....)))))), for which the folding enthalpy in data set [1] was -15.5 kcal/mol. In addition, the Tm in data set [2] was found to be 41 °C.

Regarding GCTCAGCGAAAGCCGAGC ((((.((....)).)))), in data set [1], the folding enthalpy was -28.1 kcal/mol. For the same sequence, in data set [2], the Tm was found to be 63.5 °C.

For GCTCAGCGAAAGCTAGGC ((..(((....)))..)), the folding enthalpy in data set [1] was -15.5 kcal/mol. The Tm in data set [2] is 44.5 °C.

As for GCTCAGCGAAAGCTGCGC ((.((((....)))).)), the folding enthalpy in data set [1] is -24.8 kcal/mol. Besides, the Tm in data set [2] was determined as 59.9 °C.

Take GCTCAGCGAAAGCTTGGC ((..(((....)))..)): the folding enthalpy in data set [1] is -18.8 kcal/mol. In addition, the Tm in data set [2] is 39.7 °C.

On to GCTCAGGCGAAAGCCAGC (((..(((....)))))), for which the folding enthalpy in data set [1] was -12.6 kcal/mol. Further, in data set [2], the Tm came out at 42.8 °C.

For GCTCAGGGAAACCCAAGC (((..((....))..))), in data set [1], the folding enthalpy was -12.9 kcal/mol. Further, in data set [2], the Tm amounted to 33.3 °C.

With GCTCAGGGAAACCTAAGC (((.(((....))).))), in data set [1], the folding enthalpy is -20.6 kcal/mol. Moreover, in data set [2], the Tm stood at 34.1 °C.

On to GCTCAGGGAAACTTGAGC (((((.(....).))))), for which, in data set [1], the folding enthalpy is -33.3 kcal/mol. Also, the Tm in data set [2] was 48.7 °C.

On to GCTCATCCGAAAGGAAGC (((..(((....)))))), for which, in data set [1], the folding enthalpy is -11.2 kcal/mol. For the same sequence, in data set [2], the Tm is 29.8 °C.

For the sequence GCTCATCGAAAGATAGC (((.(((....)))))), in data set [1], the folding enthalpy was -26.3 kcal/mol. Further, in data set [2], the Tm turned out to be 42.3 °C.
